Calls of active or inactive are those of the source. The calls are words filed in the database; no cut-off is given here.
How the values were obtained:
[1] = test system: Brain; experiment: Antioxidant activity in rat brain homogenate assessed as inhibition of Fe(II)-induced TBARS formation after 60 mins by spectrophotometry; format: functional, tissue-based
[2] = Antioxidant activity assessed as glutathione peroxidase-like activity by UV spectrophotometry relative to (PhSe)2; format: physicochemical
Summary of the method: (§1)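 Tomoda-type thiol peroxidase model run in methanol, or ethanol where needed for solubility, at 25 (±3) °C. Catalyst at 0.1 mM final and PhSH at 2 mM final were mixed. After about 120 s, H₂O₂ was added to 5 mM final. PhSSPh formation was followed at 305 nm, with runs repeated more than three times. T₅₀ is the time to halve the thiol after H₂O₂ addition. Ebselen and (PhSe)₂ were each set to 1.0.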

[3] = Antioxidant activity assessed as glutathione peroxidase-like activity assessed as time required to reduce the thiol concentration by 50% after addition of H2O2 by UV spectrophotometry; format: physicochemical; summary of the method: as §1
[4] = molecular target: T1, Thioredoxin reductase 1, cytoplasmic (Rattus norvegicus) (UniProt O89049); experiment: Activity of partially purified rat Thioredoxin reductase assessed as NADPH oxidation after 10 mins by spectrophotometry
T1 sequence (whole entry): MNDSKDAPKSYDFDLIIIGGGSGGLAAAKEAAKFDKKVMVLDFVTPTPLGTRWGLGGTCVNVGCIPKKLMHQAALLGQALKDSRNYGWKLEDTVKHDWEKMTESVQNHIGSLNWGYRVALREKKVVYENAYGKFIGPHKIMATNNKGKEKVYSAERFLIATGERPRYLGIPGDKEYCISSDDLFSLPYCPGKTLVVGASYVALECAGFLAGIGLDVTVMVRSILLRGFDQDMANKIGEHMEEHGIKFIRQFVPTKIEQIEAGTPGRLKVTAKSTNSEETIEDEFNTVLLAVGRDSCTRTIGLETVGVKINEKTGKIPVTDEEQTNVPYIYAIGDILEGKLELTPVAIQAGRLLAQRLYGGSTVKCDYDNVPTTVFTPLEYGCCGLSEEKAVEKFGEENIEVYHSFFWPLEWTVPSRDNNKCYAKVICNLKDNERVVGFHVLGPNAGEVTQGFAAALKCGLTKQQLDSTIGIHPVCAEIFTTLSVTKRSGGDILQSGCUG
Summary of the method: (§2)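 Enzyme: partially purified TrxR from rat liver. NADPH consumption read at 340 nm over 10 min, with or without the organoselenium compound. Activity is given as nmol NADPH/min/mg. Efficiency is expressed relative to ebselen. In the reference reaction, NADPH oxidation was checked for sensitivity to […] AuCl₃. Details are in the cited reference.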

[5] = Antioxidant activity assessed as glutathione peroxidase-like activity by UV spectrophotometry relative to ebselen; format: physicochemical; summary of the method: as §1
[6] = molecular target: T1, Thioredoxin reductase 1, cytoplasmic (Rattus norvegicus); experiment: Activity of partially purified rat Thioredoxin reductase assessed as NADPH oxidation after 10 mins by spectrophotometry relative to ebselen; summary of the method: as §2
[7] = molecular target: T1, Thioredoxin reductase 1, cytoplasmic (Rattus norvegicus); experiment: Activity of partially purified rat Thioredoxin reductase assessed as 5 umol/L AuCl3-mediated inhibition of NADPH oxidation by spectrophotometry
Summary of the method: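 Partially purified rat liver TrxR was used. NADPH consumption was followed at 340 nm for 10 min in the absence or presence of an organoselenium catalyst. AuCl3 was added to the reaction containing the reference selenium catalyst. Activity was expressed as nmol NADPH/min/mg.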

Compound | inhibition [1] | Ratio [2] | Time [3] [min] | Activity [4] [nmol/min/mg] | Ratio [5] | Ratio [6] | inhibition [7] [%]
CC(Cc1ccccc1)NC(=O)c1ccccc1[Se][Se]c1ccccc1C(=O)NC(C)Cc1ccccc1 (centres undefined) | Active | 3.26 | 16.87 | 0 | 9.14 |  | 
O=C(C[Se][Se]CC(=O)NCCc1ccccc1)NCCc1ccccc1 | Active | 1.23 | 44.9 | 19.1 | 3.43 | 5.6 | 
CC(Cc1ccccc1)NC(=O)CC[Se][Se]CCC(=O)NC(C)Cc1ccccc1 (centres undefined) | Active |  | 76 | 13.7 | 2.03 | 4 | 
c1ccc([Se][Se]c2ccccc2)cc1 |  |  | 55.04 |  | 2.8 |  | 
O=C(CC[Se][Se]CCC(=O)NCCc1ccccc1)NCCc1ccccc1 | Active |  | 81.43 | 16.1 | 1.89 | 4.7 | 
O=C(NCCc1ccccc1)c1ccccc1[Se][Se]c1ccccc1C(=O)NCCc1ccccc1 | Active | 1.85 | 29.73 | 0 | 5.2 |  | 
O=c1c2ccccc2[se]n1-c1ccccc1 [EBSELEN] |  |  | 154.26 | 3.4 |  |  | > 95
CC(Cc1ccccc1)NC(=O)C[Se][Se]CC(=O)NC(C)Cc1ccccc1 (centres undefined) | Active |  | 299.63 | 0 |  |  | 
